A selection: hits, their analogues and other compounds. The true share with any hit is near 4.6%.
TAAR1 ag = human TAAR1 agonism. CHO RD-HGA16 TAAR1, Fluo-8 calcium fluorescence; vehicle wells 0%, saturating PEA agonist 100%. activation, % at 3 µM. 360,000 compounds, 0.99% hits. AID 624467;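 active = activation above the mean activation of all test compounds in the run plus 3 SD, cut at about 38% in these data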
Target sequence (Q96RJ0 whole entry, looked up): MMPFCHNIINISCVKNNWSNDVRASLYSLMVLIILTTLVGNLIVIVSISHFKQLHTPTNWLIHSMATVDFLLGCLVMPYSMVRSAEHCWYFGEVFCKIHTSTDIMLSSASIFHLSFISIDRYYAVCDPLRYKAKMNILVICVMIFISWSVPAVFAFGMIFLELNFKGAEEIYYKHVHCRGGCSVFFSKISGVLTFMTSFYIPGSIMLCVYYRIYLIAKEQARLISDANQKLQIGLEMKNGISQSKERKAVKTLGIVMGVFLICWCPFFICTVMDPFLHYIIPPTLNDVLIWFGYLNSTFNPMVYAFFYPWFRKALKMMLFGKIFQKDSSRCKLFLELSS
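Assay system: CHO-derived RD-HGA16 cells with stable Gα16 and human TAAR1; timing: 17-24 h seeding, 75 min 37 °C dye, 30 min RT; read-out: % activation from peak over basal fluorescence ratio, DMSO-to-PEA scaled; measured by: kinetic Fluo-8 calcium fluorescence; benchmarks: low control DMSO, high control PEA (EC100); doses: 3 µM single concentration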
GPR7 antag = human neuropeptides B/W receptor 1 antagonism | P48145 | GPR7-expressing cells, fluorescence antagonist assay | inhibition, % at 4.4 µM | 290,000 compounds, 1.1% hits | AID 1861; in the data active = inhibition above about 16%, passing the limit was not always enough;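 note: cells stimulated with the agonist NPW; 0% = agonist with vehicle and 100% = vehicle without agonist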
Target sequence (P48145 whole entry, looked up): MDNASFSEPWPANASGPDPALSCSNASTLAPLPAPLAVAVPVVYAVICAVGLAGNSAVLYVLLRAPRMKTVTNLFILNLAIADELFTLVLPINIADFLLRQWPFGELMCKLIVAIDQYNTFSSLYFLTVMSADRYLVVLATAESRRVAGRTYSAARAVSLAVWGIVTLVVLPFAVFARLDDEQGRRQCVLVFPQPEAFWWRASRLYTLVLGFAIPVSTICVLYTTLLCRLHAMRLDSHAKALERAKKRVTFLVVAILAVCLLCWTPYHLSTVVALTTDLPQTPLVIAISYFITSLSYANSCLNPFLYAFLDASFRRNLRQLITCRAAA
CHO parental Ca = signal in parental CHO cells, OX1R antagonist counter-screen | parental CHO-K1, ATP-induced calcium, Fluo-8 fluorescence | inhibition, % at 5.6 µM | 330,000 compounds, 0.63% hits | AID 463079;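 active = inhibition above that plate's mean sample inhibition plus 3 SD, cut at about 26% in these data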;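 note: 0% = ATP-challenged DMSO wells and 100% = DMSO wells without ATP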
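Material: parental CHO cells / Compound: single nominal dose of 5.6 µM per compound / Signal: Fluo-8 fluorescence / Replicates: singlicate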
OX1R antag-1 = antagonists of human orexin 1 receptor (OX1R) | O43613 | OX1R-expressing cells, FRET antagonist read-out | inhibition, % at 6.6 µM | 330,000 compounds, 1.8% hits; in the data active = inhibition mostly above about 38%, no sharp cut-off; inactive = mostly below about 40%;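 note: 0% = agonist challenge alone and 100% = reference antagonist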
OX1R antag-2 = human HCRTR1 antagonism | O43613 | CHO/OX1R cells, Fluo-8 calcium fluorescence, orexin A | inhibition, % at 5 µM | 330,000 compounds, 0.43% hits | AID 434989;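 active = inhibition above its plate's threshold, mean inhibition of all tested compounds on the plate plus 3 SD, cut at about 37% in these data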;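 note: 0% = orexin A challenge wells and 100% = SB-334867-A antagonist wells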
TAAR1 antag = antagonists of human TAAR1; CHO RD-HGA16 TAAR1, Fluo-8 calcium fluorescence, antagonist; 360,000 compounds, 1.5% hits; inhibition, % at 3 µM; Q96RJ0;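 active = inhibition above a per-plate cutoff, the mean inhibition of test compounds on that plate plus 3 SD, cut at about 49% in these data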;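 note: 0% = DMSO plus EC80 beta-PEA response and 100% = DMSO alone without agonist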
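Assay system: CHO-derived RD-HGA16 cells stably expressing human TAAR1 plus Gα16. Timing: 140 s kinetic read after compound, 140 s after agonist. Technique: kinetic Fluo-8 calcium fluorescence measurement. Measure: % inhibition of agonist calcium response.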
The depositor's hits bear a star; x = no result given.

SMILES | TAAR1 ag | GPR7 antag | CHO parental Ca | OX1R antag-1 | OX1R antag-2 | TAAR1 antag
FC(F)Sc1ccc(NC(=S)NC2CCCCC2)cc1 | 11 | -2 | 11 | 42* | 24 | 14
Nc1nonc1-n1nnc(C(=O)N/N=C/c2cc(Br)cs2)c1-c1ccccc1 | 41* | -15 | 1 | 51* | 1 | 1
CSc1nnc2c(n1)[nH]c1c(C)cccc12 | 1 | 0 | -4 | 32 | -8 | 8
COc1ccc(NS(=O)(=O)c2cc([N+](=O)[O-])ccc2N/N=C/c2c(C)[nH]c3ccccc23)cc1 | 3 | x | x | x | x | 3
COc1ccc(NC(=O)/C=C/c2ccc(S(=O)(=O)N3CCOCC3)cc2)cc1 | 8 | x | -5 | 9 | 11 | 8
Cc1cc(C(C)(C)C)oc1C(=O)N(CC(=O)NC1CCCC1)c1ccc(F)cc1 | 35 | 16 | -9 | 54* | 0 | 15
COc1cc(/C=C2\SC(=Nc3ccccc3)NC2=O)cc(Cl)c1O | 75* | 18 | 39* | 49* | 61* | 62*
Cc1cc(C)c(CN2CCC(N3CCC(C(=O)NCC4CCCO4)CC3)CC2)cc1C (centres undefined) | -1 | -7 | -17 | 8 | -16 | -3
OC1(c2cccc(C(F)(F)F)c2)CCN(c2ncnc3c2[nH]c2ccccc23)CC1 | 23 | 2 | 2 | 40 | 14 | 56*
CCSc1nnc2c(n1)[nH]c1c(C)cccc12 | 4 | 4 | 1 | 40* | -7 | -10
CC(=O)c1cccc(N(C(=O)CNC(=O)c2ccco2)C(C(=O)NCC2CCCO2)c2ccccc2)c1 (centres undefined) | -2 | -5 | -19 | 6 | -16 | -18
O=C(C(=O)N1CCC(CNS(=O)(=O)c2ccc(F)cc2)CC1)c1cccs1 | 4 | x | x | x | x | -7
COc1ccc(-c2cc(C3CCN(c4ccc(C(C)=O)cc4[N+](=O)[O-])CC3)[nH]n2)cc1 | 21 | 6 | 50* | 36 | 25 | 39
CC(C)OCCCNC1=C(Cl)C(=O)c2ccccc2C1=O | -3 | 6 | -7 | 69* | -18 | -2
CCC(C)Sc1ccc(-c2nc3ccc(C)cn3c2NCc2ccccc2)cc1OC (centres undefined) | x | x | 35 | 56 | 56* | x
COc1ccnc(Oc2ccccc2)c1C(=O)N/C=N/OCc1ccc(F)cc1Cl | 24 | -2 | -7 | 33 | -11 | 61*
Cc1ccccc1Cn1cc(S(=O)(=O)c2ccc(C(C)C)cc2)c(=O)c2cc3c(cc21)OCO3 | 2 | x | -20 | 16 | -30 | 6
COc1cccc(NC(=O)CCC(=O)Nc2cccc(OC)c2)c1 | 1 | -6 | 6 | 15 | -8 | 14
C[C@H]1C(=O)N(C)CCN1C(=O)c1ccc(OC2CCN(CCc3ccccc3)CC2)cc1 | 5 | x | x | x | x | -20
O=C(O)CCC(=O)Nc1ccc(-n2ccc(C(F)(F)F)n2)cc1 | 2 | -4 | -14 | 5 | -5 | -3
Cc1nc(Nc2ccccc2)sc1-c1ccccc1 | -1 | -15 | -14 | 35 | -25 | -8
CCn1c(SCc2nc(CC(=O)Nc3ccccc3OC)no2)nnc1-c1cccs1 | 8 | -9 | -16 | 70* | -6 | -2
C=CCN1[C@@H](CC(C)C)COc2cccc(NCCCN3CCOCC3)c2S1(=O)=O | 6 | x | x | x | x | 1
COc1ccc(-c2cc(C(=O)N3CCCC(C(F)(F)F)C3)c3ccccc3n2)cc1OC (centres undefined) | 14 | x | -18 | 25 | -32 | 50*
O=C(CN1C(=O)NC(CCc2ccccc2)C1=O)Nc1ccc(F)c(F)c1F (centres undefined) | 44* | x | -7 | -3 | -1 | 19
SMILES | TAAR1 ag | GPR7 antag | CHO parental Ca | OX1R antag-1 | OX1R antag-2 | TAAR1 antag
COc1cc(-c2cc(NC(C)=O)c3ncc(-c4ccc(F)cc4)n3c2)cc(OC)c1OC | 13 | x | x | x | x | 52*
C=CCn1c(Sc2ncc([N+](=O)[O-])s2)n[nH]c1=O | 5 | 0 | 11 | 57* | 21 | -12
O/N=C/c1ccc2cccc(OCc3ccccc3)c2n1 | 10 | 2 | -15 | 8 | -9 | 3
Cc1noc(C)c1S(=O)(=O)N1CCCC(C(=O)N2CCN(C3CCCCC3)CC2)C1 (centres undefined) | -1 | 3 | -17 | 5 | -20 | -9
O=C(NNC(=S)Nc1ccc(F)cc1)c1cccc([N+](=O)[O-])c1 | 4 | -7 | -10 | 13 | -1 | 6
Nc1ncnc(Sc2ccccc2)c1[N+](=O)[O-] | 2 | -9 | -3 | 46* | -8 | 0
Cc1ccc(-n2cccc2/C=C2/C(=N)N3C(=NC2=O)SN=C3S(C)(=O)=O)cc1 | 6 | 2 | -16 | 32 | -26 | 26
NC(=O)c1ccsc1NC(=O)COC(=O)c1cc(=O)[nH]c2ccccc12 | 10 | x | -19 | 33 | -31 | 50*
O=C(COC(=O)c1ccc2c(c1[N+](=O)[O-])C(=O)c1ccccc1C2=O)NC1CC1 | 3 | -16 | 21 | 74* | 9 | 13
COc1cc(/C=N/NC(=O)c2nnn(-c3nonc3N)c2C(C)C)ccc1OCc1ccc(F)cc1 | 1 | 7 | 49* | 8 | 35 | 7
COc1ccc(COc2cc(-c3cccc(OC)c3)nc3ccc(NC(=O)c4ccccc4)cc23)cc1 | 8 | 8 | -5 | 28 | -19 | 53*
CC1(C(=O)NCC2CC2)CCN1C(=O)C1(c2ccccc2)CC1 (centres undefined) | 1 | x | x | x | x | -15
CC(=O)Nc1ccc(NC(=O)c2cc([N+](=O)[O-])cc([N+](=O)[O-])c2)cc1 | 7 | -15 | -5 | 57* | -9 | 17
Cc1cc(Cl)ccc1NC(=O)NC1CCN(S(=O)(=O)c2ccc(F)cc2)CC1 | 5 | -5 | -6 | 22 | -19 | 17
Nc1ccn([C@@H]2O[C@H](C(=O)N[C@H](Cc3ccccc3)C(=O)N[C@H]3CCCCNC3=O)[C@@H](O)[C@H]2O)c(=O)n1 | 13 | x | x | x | x | -9
O=C1CSC(=S)N1N=Cc1ccc(Cl)s1 | 3 | x | x | x | x | -13
O=C(NCC1CCCO1)c1ccc(COCC(F)(F)C(F)F)cc1 (centres undefined) | -2 | 17* | -1 | 10 | -6 | -8
O=C(Nc1ccc(Cl)cc1)c1cc2c(cc1O)[nH]c1ccccc12 | 8 | 43* | 72* | 52* | 55* | 12
C#CCOCCOCCOCCNc1nc(N2CCN(C(=O)CCCCCCCCCCNC(=O)[C@H]([C@@H](C)CC)n3cc(CCCCCN)nn3)CC2)nc(N2CCN(C(=O)CCCCCCCCCCNC(=O)[C@@H]([C@H](C)O)n3cc(C)nn3)CC2)n1 | x | x | -4 | -23 | -8 | x
CCOC(=O)c1oc2ccccc2c1COC(=O)CNC(=O)c1cc(OC)c(OC)c(OC)c1 | 4 | x | -31 | 35 | -32 | -4
